Data taken from ChEMBL document CHEMBL1629439, “High-throughput identification of antibacterials against methicillin-resistant Staphylococcus aureus (MRSA) and the transglycosylase” (Bioorg Med Chem, 2010).
Converted amounts (≈) assume the structure as drawn. The source made the active and inactive calls. The calls are words filed in the database; no cut-off is given here.

What was measured:
Staphylococcus aureus [1] = test: Antimicrobial activity against oxacillin- and methicillin-resistant Staphylococcus aureus isolate Sa-OXA-R2 after 18 to 24 hrs by alamar blue assay; format: functional
Method in brief: (§1)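 Broth microdilution per NCCLS standard, Mueller-Hinton broth, 8-point twofold dilutions; exponentially growing cells at 5 10^5 cells/ml with compound, 18–24 h at 37 C; 20% Alamar blue added, fluorescence read; MIC90 taken as lowest concentration preventing at least 90% growth.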

Bacillus subtilis = test: Antimicrobial activity against Bacillus subtilis ATCC 23857 after 18 to 24 hrs by alamar blue assay; format: functional
Method in brief: (§2)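 Broth microdilution per NCCLS in Mueller-Hinton broth, 8-point twofold dilutions, 384-well format. Exponential-phase cells at 5 × 10^5 cells/ml incubated with compound 18–24 h at 37 °C, then 20% Alamar blue added and fluorescence read. MIC90 taken as the lowest concentration preventing at least 90% bacterial growth.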

Escherichia coli [2] = test: Antimicrobial activity against Escherichia coli ATCC […] after 18 to 24 hrs by alamar blue assay; format: functional; method in brief: as §2
Pseudomonas aeruginosa = test: Antimicrobial activity against Pseudomonas aeruginosa ATCC 25619 after 18 to 24 hrs by alamar blue assay; format: functional; method in brief: as §2
Acinetobacter baumannii = test: Antimicrobial activity against Acinetobacter baumannii ATCC 49139 after 18 to 24 hrs by alamar blue assay; format: functional; method in brief: as §2
[3] = test system: Stenotrophomonas maltophilia; test: Antimicrobial activity against Stenotrophomonas maltophilia ATCC 13637 after 18 to 24 hrs by alamar blue assay; format: functional; method in brief: as §2
Serratia marcescens = test: Antimicrobial activity against Serratia marcescens ATCC 14756 after 18 to 24 hrs by alamar blue assay; format: functional; method in brief: as §2
[4] = test system: Mycolicibacterium smegmatis; test: Antimicrobial activity against Mycobacterium smegmatis BCRC 11565 after 18 to 24 hrs by alamar blue assay; format: functional; method in brief: as §2
[5] = Inhibition of transglycosylase assessed as inhibition of NBD- labelled lipid II polymerization
Method in brief: (§3)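 100 µM NBD-labelled lipid II incubated 30 min with full-length PBP (EC, SA or Mtb) and 10 ng/µl N-acetylmuramidase in 50 mM Tris-HCl pH 8.0, 10 mM MgCl2, 0.1% Triton X-100, 10% DMSO, 15% MeOH. Supernatant run on anion-exchange HPLC with 20 mM–0.5 M ammonium acetate gradient. Inhibition calculated from substrate peak-area percentage. IC50 determined. S. aureus strains share one SA enzyme.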

[6] = Displacement of fluorescein-labeled moenomycin from transglycosylase in Escherichia coli ATCC […] assessed as inhibition of lipid II polymerization after 30 mins by fluorescence anisotropy binding assay; set-up: species or system Staphylococcus aureus
Method in brief: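 Full-length bifunctional PBP (TGase) at 10 µg/ml mixed with 100 nM fluorescent moenomycin in 10 mM Tris, 100 mM NaCl, pH 8.0, in 1536-well plates. 1 µl of 1 mM compound stock added. 10 µM moenomycin and 2.5% DMSO served as positive and negative controls. After 30 min, drop in fluorescence anisotropy read. Ki derived from Kd and IC50. Same SA enzyme serves all S. aureus strains.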

Staphylococcus aureus [7] = test: Antimicrobial activity against methicillin-resistant Staphylococcus aureus isolate NTUH4722 after 18 to 24 hrs by alamar blue assay; format: functional; method in brief: as §1
[8] = Inhibition of transglycosylase in Escherichia coli ATCC […] assessed as inhibition of NBD- labelled lipid II polymerization; method in brief: as §3
[9] = Inhibition of transglycosylase in Staphylococcus aureus ATCC 29213 assessed as inhibition of NBD- labelled lipid II polymerization; method in brief: as §3
[10] = Inhibition of transglycosylase in Staphylococcus aureus ATCC 33592 assessed as inhibition of NBD- labelled lipid II polymerization; method in brief: as §3
[11] = Inhibition of transglycosylase in Staphylococcus aureus isolate NTUH4722 assessed as inhibition of NBD- labelled lipid II polymerization; method in brief: as §3
[12] = Inhibition of transglycosylase in Staphylococcus aureus isolate Sa-OXA-R2 assessed as inhibition of NBD- labelled lipid II polymerization; method in brief: as §3
Staphylococcus aureus [13] = test: Antimicrobial activity against methicillin-resistant Staphylococcus aureus ATCC 33592 after 18 to 24 hrs by alamar blue assay; format: functional; method in brief: as §1
Staphylococcus aureus [14] = test: Antimicrobial activity against wild-type Staphylococcus aureus ATCC 29213 after 18 to 24 hrs by alamar blue assay; details: for MIC90: Staphylococcus aureus, ATCC 29213
Staphylococcus aureus [15] = test: Antimicrobial activity against Staphylococcus aureus ATCC 29213 after 18 to 24 hrs by alamar blue assay
Escherichia coli [16] = test: Displacement of fluorescein-labeled moenomycin from transglycosylase in Escherichia coli ATCC […] assessed as inhibition of lipid II polymerization at 100 uM after 30 mins by fluorescence anisotropy binding assay
[17] = Inhibition of transglycosylase assessed as inhibition of NBD- labelled lipid II polymerization at 100 uM; method in brief: as §3
[18] = Displacement of fluorescein-labeled moenomycin from transglycosylase at 100 uM after 30 mins by fluorescence anisotropy binding assay
[19] = Displacement of fluorescein-labeled moenomycin from Mycobacterium tuberculosis transglycosylase assessed as inhibition of lipid II polymerization after 30 mins by fluorescence anisotropy binding assay
Method in brief: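 Full-length bifunctional PBP (10 µg/ml) with 100 nM fluorescein-labelled moenomycin in 10 mM Tris, 100 mM NaCl, pH 8.0; compound added from 1 mM stocks; 30 min incubation, anisotropy decrease read; 10 µM moenomycin and 2.5% DMSO controls. For dose series, Ki derived from probe Kd and IC50.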

[20] = Inhibition of Mycobacterium tuberculosis transglycosylase assessed as inhibition of NBD- labelled lipid II polymerization
Method in brief: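 Full-length PBP incubated 30 min with 100 µM NBD-labelled lipid II, 10 ng/µl N-acetylmuramidase in 50 mM Tris-HCl pH 8.0, 10 mM MgCl2, 0.1% Triton X-100, 10% DMSO, 15% MeOH; supernatant on anion-exchange HPLC, ammonium acetate gradient (20 mM–0.5 M); inhibition from substrate peak area percentage.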

[21] = Pseudomonas aeruginosa, ATCC 25619, read-out: MIC
[22] = Acinetobacter baumannii, ATCC 49139, read-out: MIC
[23] = Stenotrophomonas maltophilia, ATCC 13637, read-out: MIC
[24] = Serratia marcescens, ATCC 14756, read-out: MIC
[25] = Mycolicibacterium smegmatis, BCRC 11565
[26] = Staphylococcus aureus, ATCC 33592
[27] = Escherichia coli, read-out: MIC
[28] = Mycolicibacterium smegmatis, BCRC 11565, read-out: MIC
[29] = Staphylococcus aureus, ATCC 33592, read-out: MIC

Structure (SMILES)	MIC90 (Staphylococcus aureus [1]) [µM]	MIC (Bacillus subtilis) [µg/mL]	MIC90 (Escherichia coli [2]; Escherichia coli) [µM]	MIC (Pseudomonas aeruginosa; [21]) [µg/mL]	MIC (Acinetobacter baumannii; [22]) [µg/mL]	MIC [3, 23] [µg/mL]	MIC (Serratia marcescens; [24]) [µg/mL]	MIC90 [4, 25] [µM]	IC90 [5] [µM]	Ki [6] [µM]	MIC90 (Staphylococcus aureus [7]) [µM]	IC50 [8] [µM]	IC50 [9] [µM]	IC50 [10] [µM]	MIC90 (Staphylococcus aureus [13]; [26]) [µM]	MIC90 (Staphylococcus aureus [14]) [µM]	MIC (Escherichia coli [2]; [27]) [µg/mL]	MIC [4, 28] [µg/mL]	MIC (Staphylococcus aureus [13]; [29]) [µg/mL]	MIC (Staphylococcus aureus [15]) [µg/mL]	also measured
O=C(c1ccc(Cl)cc1)c1ccc(Oc2ccc(Cl)cc2)c(NC(=O)c2cc(I)cc(I)c2O)c1	11 (≈ 8.03 µg/mL)	< 0.03	> 512	16 (≈ 21.9 µM)	16 (≈ 21.9 µM)	16 (≈ 21.9 µM)	16 (≈ 21.9 µM)	44 (≈ 32.1 µg/mL)	< 25	68	11 (≈ 8.03 µg/mL)	2.1	9.3	9.3	5.5 (≈ 4.02 µg/mL)	11 (≈ 8.03 µg/mL)	–	–	–	–	IC50 [11]: 9.3 µM; IC50 [12]: 9.3 µM
O=C(Nc1ccc(Cl)c(C(=O)c2ccc(Cl)cc2)c1)c1cc(Cl)ccc1O	–	< 0.03	–	16 (≈ 38 µM)	16 (≈ 38 µM)	16 (≈ 38 µM)	16 (≈ 38 µM)	–	100	–	–	–	–	–	–	–	8 (≈ 19 µM)	0.5 (≈ 1.19 µM)	4 (≈ 9.51 µM)	4 (≈ 9.51 µM)	MIC (Escherichia coli [2]): 8 µg/mL (≈ 19 µM); MIC (Pseudomonas aeruginosa): 16 µg/mL (≈ 38 µM); MIC (Acinetobacter baumannii): 16 µg/mL (≈ 38 µM); MIC [3]: 16 µg/mL (≈ 38 µM); MIC (Serratia marcescens): 16 µg/mL (≈ 38 µM); MIC [4]: 0.5 µg/mL (≈ 1.19 µM); MIC (Staphylococcus aureus [13]): 4 µg/mL (≈ 9.51 µM); MIC (Staphylococcus aureus [14]): >4 µg/mL
Cc1ccc(C(C)C)c(Oc2ccccc2NC(=O)c2cc(I)cc(I)c2O)c1	13 (≈ 7.97 µg/mL)	< 0.03	> 512	16 (≈ 26.1 µM)	16 (≈ 26.1 µM)	16 (≈ 26.1 µM)	16 (≈ 26.1 µM)	13 (≈ 7.97 µg/mL)	< 25	98	1.6 (≈ 0.981 µg/mL)	7.2	27.8	27.8	3.3 (≈ 2.02 µg/mL)	6.5 (≈ 3.99 µg/mL)	–	–	–	–	IC50 [11]: 27.8 µM; IC50 [12]: 27.8 µM
Cc1ccc(C(C)C)c(Oc2cc(Cl)ccc2NC(=O)c2cc(Br)cc(Br)c2O)c1	0.45 (≈ 0.249 µg/mL)	< 0.03	> 512	16 (≈ 28.9 µM)	16 (≈ 28.9 µM)	16 (≈ 28.9 µM)	16 (≈ 28.9 µM)	3.6 (≈ 1.99 µg/mL)	< 25	–	1.8 (≈ 0.997 µg/mL)	2.7	19.6	19.6	1.8 (≈ 0.997 µg/mL)	1.8 (≈ 0.997 µg/mL)	–	–	–	–	IC50 [11]: 19.6 µM; IC50 [12]: 19.6 µM; Activity (Escherichia coli [16]): inactive
COc1cccc(-c2coc3c(C)c4oc(=O)c(CCC(=O)O)c(C)c4cc23)c1	–	> 64	–	> 256	> 256	> 256	> 256	–	–	–	–	–	–	–	–	–	> 256	1 (≈ 2.55 µM)	2.5 (≈ 6.37 µM)	2.5 (≈ 6.37 µM)	MIC (Staphylococcus aureus [1]): 2.5 µg/mL (≈ 6.37 µM); inhibition [17]: 0%; MIC (Staphylococcus aureus [7]): 2.5 µg/mL (≈ 6.37 µM); inhibition [18]: 90%
O=C(Nc1ccc(Cl)c(Cl)c1)c1cc(Cl)ccc1NS(=O)(=O)c1ccc(Cl)cc1	–	< 0.03	–	> 256	> 256	> 256	> 256	–	–	–	–	–	–	–	–	–	> 256	> 64	0.25 (≈ 0.51 µM)	0.25 (≈ 0.51 µM)	MIC (Staphylococcus aureus [1]): 0.25 µg/mL (≈ 0.51 µM); inhibition [17]: 0%; MIC (Staphylococcus aureus [7]): 0.25 µg/mL (≈ 0.51 µM); inhibition [18]: 98%
CCc1ccc2oc(-c3cccc(NC(=O)c4ccc([N+](=O)[O-])o4)c3)nc2c1	1 (≈ 0.377 µg/mL)	0.06 (≈ 0.159 µM)	> 512	128 (≈ 339 µM)	12 (≈ 31.8 µM)	32 (≈ 84.8 µM)	32 (≈ 84.8 µM)	0.5 (≈ 0.189 µg/mL)	–	98	1 (≈ 0.377 µg/mL)	30.3	–	–	0.5 (≈ 0.189 µg/mL)	1 (≈ 0.377 µg/mL)	–	–	–	–	–
O=C(Nc1cc(Cl)ccc1Oc1ccccc1)c1cc(Br)cc(Br)c1O	–	< 0.03	–	16 (≈ 32.2 µM)	16 (≈ 32.2 µM)	16 (≈ 32.2 µM)	16 (≈ 32.2 µM)	–	50	–	–	–	–	–	–	–	8 (≈ 16.1 µM)	0.5 (≈ 1 µM)	0.25 (≈ 0.502 µM)	0.5 (≈ 1 µM)	MIC (Staphylococcus aureus [1]): 0.5 µg/mL (≈ 1 µM); inhibition [17]: 100%; MIC (Staphylococcus aureus [7]): 0.5 µg/mL (≈ 1 µM); inhibition [18]: 97%
C=C(C/C=C(\C)CCC=C(C)C)CCC(C)(C)/C=C/CC/C(C)=C/CO[C@@H](COP(=O)(O)O[C@H]1O[C@H](C(N)=O)[C@@](C)(O)[C@H](OC(N)=O)[C@H]1O[C@@H]1O[C@H](CO[C@@H]2O[C@H](CO)[C@@H](O)[C@H](O)[C@H]2O)[C@@H](O[C@@H]2O[C@H](C)[C@@H](O[C@@H]3O[C@H](C(=O)NC4=C(O)CCC4=O)[C@H](O)[C@H](O)[C@H]3O)[C@H](O)[C@H]2NC(C)=O)[C@H](O)[C@H]1NC(C)=O)C(=O)O [MOENOMYCIN A]	33 (≈ 52.2 µg/mL)	–	160 (≈ 253 µg/mL)	–	–	–	–	2.5 (≈ 3.96 µg/mL)	–	1.1	33 (≈ 52.2 µg/mL)	0.028	0.034	0.034	11 (≈ 17.4 µg/mL)	3 (≈ 4.75 µg/mL)	–	–	–	–	Ki [19]: 9.8 µM; IC50 [11]: 0.034 µM; IC50 [12]: 0.034 µM; IC50 [20]: 0.05 µM
O=C(c1ccc(Cl)cc1)c1cc(NC(=O)c2cc(Cl)cc(Br)c2O)c(Cl)cc1Cl	–	< 0.03	–	16 (≈ 30 µM)	16 (≈ 30 µM)	16 (≈ 30 µM)	16 (≈ 30 µM)	–	100	–	–	–	–	–	–	–	8 (≈ 15 µM)	0.5 (≈ 0.936 µM)	0.25 (≈ 0.468 µM)	0.25 (≈ 0.468 µM)	MIC (Staphylococcus aureus [1]): 0.25 µg/mL (≈ 0.468 µM); inhibition [17]: 90%; MIC (Staphylococcus aureus [7]): 0.25 µg/mL (≈ 0.468 µM); inhibition [18]: 92%
